# In ChEMBL document CHEMBL1142547, “Synthesis and antiviral activity of novel pyrazole derivatives containing oxime esters group” (Bioorg Med Chem, 2008):
# Calls of active or inactive are those of the source. The rule behind the calls is not given here.
# Tests used:
# Tobacco mosaic virus [1] = experiment: Antiviral activity against TMV assessed as protection effect against viral infection at 500 mg/L; format: functional, organism-based
# In short: (§1)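 TMV purified by Gooding's method. Protective, inactivating and curative effects tested on tobacco in vivo by Li's method at 500 mg/L. Ningnanmycin served as the reference control. Each experiment used three replicates and was run three times. Data were analysed by one-way ANOVA with LSD mean separation.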
# Tobacco mosaic virus [2] = experiment: Antiviral activity against TMV assessed as viral inactivation effect at 500 mg/L; format: functional; in short: as §1
# Tobacco mosaic virus [3] = experiment: Antiviral activity against TMV assessed as viral disease curative effect at 500 mg/L; format: functional; in short: as §1
# Nicotiana tabacum [4] = experiment: Increase in PR-1a gene expression in TMV-infected tobacco leaf assessed as gene expression ratio on day 5 by RT-PCR; format: functional
# In short: (§2)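 Real-time PCR used gene-specific primers, with β-actin as the reference, and included a 40–95 °C melt curve. Expression ratio was calculated by ΔΔCT against a calibrator over days 1–7 after TMV inoculation. Mean ± SD, n = 4, triplicate sets.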
# Nicotiana tabacum [5] = experiment: Increase in PR-5 gene expression in TMV-infected tobacco leaf assessed as gene expression ratio on day 5 by RT-PCR; format: functional; in short: as §2
# Nicotiana tabacum [6] = experiment: Increase in peroxidase enzyme level in TMV-infected tobacco at 500 ug/mL after 1 day by Polle's method; format: functional, organism-based
# In short: (§3)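 Nicotiana tabacum inoculated with TMV was treated at 500 μg/mL, and leaves were sampled at 1, 3, 5 and 7 days. Leaves were homogenized on ice in 5 mM 2-mercaptoethanol–boric acid buffer, pH 8.8, then centrifuged. The supernatant was assayed for PAL (He), POD (Polle) or SOD (Beauchamp). Water and TMV-only treatments were the controls. Means ± SD, n = 3, one-way ANOVA.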
# Nicotiana tabacum [7] = experiment: […] in phenylalanine ammonia lyase level in TMV-infected tobacco at 500 ug/mL up to 7 days by He's method; format: functional, organism-based; in short: as §3
# Nicotiana tabacum [8] = experiment: Increase in peroxidase enzyme level in TMV-infected tobacco at 500 ug/mL after 7 days by Polle's method; format: functional; in short: as §3
# Nicotiana tabacum [9] = experiment: Increase in superoxide dismutase level in TMV-infected tobacco at 500 ug/mL after 7 days by Beauchamp's method; format: functional; in short: as §3
# Nicotiana tabacum [10] = experiment: Increase in superoxide dismutase level in TMV-infected tobacco at 500 ug/mL after 1 day by Beauchamp's method; format: functional, organism-based; in short: as §3
SMILES,Activity (Tobacco mosaic virus [1]),Activity (Tobacco mosaic virus [2]),Activity (Tobacco mosaic virus [3]),further results
C/C=C/C=C/C(=O)O/N=C/C1C(C)=NN(c2ccc(Cl)cc2)C1Sc1ccc(F)cc1 (stereo not given),28.3%,82.9%,60%,–
CC(=O)O/N=C/C1C(C)=NN(c2ccccc2)C1Sc1ccc(F)cc1 (stereo not given),36.7%,81.4%,40.4%,–
CC1=NN(c2ccccc2)C(Sc2ccc(F)cc2)C1/C=N/OC(=O)c1ccccc1 (stereo not given),28.8%,55%,34.9%,–
CCCCCC(=O)O/N=C/C1C(C)=NN(c2ccc(C)cc2)C1Sc1ccc(F)cc1 (stereo not given),40.9%,61.5%,30%,–
CCCC(=O)O/N=C/C1C(C)=NN(c2ccccc2)C1Sc1ccc(F)cc1 (stereo not given),25.9%,79.9%,34%,–
C/C=C/C=C/C(=O)O/N=C/C1C(C)=NN(c2ccc(Cl)cc2)C1Sc1ccc(C)cc1 (stereo not given),50%,68.9%,38.9%,–
C/C=C/C=C/C(=O)O/N=C/C1C(C)=NN(c2ccc(C)cc2)C1Sc1ccc(F)cc1 (stereo not given),26%,80.2%,46.4%,–
CCCCCC(=O)O/N=C/C1C(C)=NN(c2ccccc2)C1Sc1ccc(F)cc1 (stereo not given),28.9%,67.8%,40.2%,–
CNCC(=O)N[C@@H](CO)C(=O)N[C@H]1[C@H](O)[C@@H](O)[C@H](n2ccc(N)nc2=O)O[C@@H]1C(N)=O [NINGNANMYCIN],–,97%,56%,Ratio (Nicotiana tabacum [4]): 13.8; Ratio (Nicotiana tabacum [5]): 17.9
COc1ccc(SC2C(/C=N/OC(=O)c3ccccc3)C(C)=NN2c2ccc(Cl)cc2)cc1 (stereo not given),27.6%,56.8%,35%,–
CCCCCC(=O)O/N=C/C1C(C)=NN(c2ccc(Cl)cc2)C1Sc1ccc(F)cc1 (stereo not given),31%,85.6%,62%,Activity (Nicotiana tabacum [6]): Active; Activity (Nicotiana tabacum [7]): Active; Ratio (Nicotiana tabacum [4]): 26.6; Activity (Nicotiana tabacum [5]): inactive; Activity (Nicotiana tabacum [8]): 40 EU/mg; Activity (Nicotiana tabacum [9]): 40 EU/mg; Activity (Nicotiana tabacum [10]): Active
CC1=NN(c2cccc(Cl)c2)C(Sc2ccc(F)cc2)C1/C=N/OC(=O)c1ccccc1 (stereo not given),41%,55%,30.2%,–
CC1=NN(c2ccc(Cl)cc2)C(Sc2ccc(F)cc2)C1/C=N/OC(=O)c1ccccc1 (stereo not given),35%,63.8%,47.7%,–
CC1=NN(c2ccc(C)cc2)C(Sc2ccc(F)cc2)C1/C=N/OC(=O)c1ccccc1 (stereo not given),48.4%,69.2%,50%,–
